# From ChEMBL document CHEMBL5674865, “BRD4 associates with p53 in DNMT3A-mutated leukemia cells and is implicated in apoptosis by the bromodomain inhibitor JQ1” (Cancer Med, 2013)
# Activity calls are given as the source filed them. The rule behind the calls is not given here.
# Key:
# OCI-AML-3 [1] = assay: Induction of apoptosis in human OCI-AML-3 cells harbouring DNMT3A-R882C and NPM1c mutants co-expressing wild-type p53 at 1 uM assessed as activation of caspase 8 measured after 24 hrs by Caspase-Glo 8 assay; format: functional, cell-based
# In short: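 OCI-AML3 cells plated at 20,000 per well and treated for 24 h. Caspase 8 activation read as luminescent signal with the Caspase-Glo 8 kit; 1 µmol/L is the positive-control level used. Mean of at least three independent experiments ± SEM; Student's t-test, P < 0.05.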
# OCI-AML-3 [2] = assay: Induction of DNA damage in human OCI-AML-3 cells harbouring DNMT3A-R882C and NPM1c mutants co-expressing wild-type p53 at 0.25 uM assessed as induction of gammaH2AX incubated for 24 hrs in combination with 10 uM KU60019 by immunolabeling method; format: functional, cell-based
# In short: (§1)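 OCI-AML3 cells treated 24 h with 0.25 µmol/L JQ1, alone or with 10 µmol/L KU60019, […] caffeine or 1 µmol/L NU7026 added together. Cells cytospun, fixed in 4% paraformaldehyde and permeabilized with 0.2% Triton X-100. Stained with anti-γH2AX (1:500) and anti-53BP1 (1:1000) for 1 h at RT, then fluorescent secondaries and DAPI. Pan-nuclear γH2AX cells and 53BP1 foci scored by microscopy. Three experiments.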
# OCI-AML-3 [3] = assay: Antiproliferative activity against human OCI-AML-3 cells harbouring DNMT3A-R882C and NPM1c mutants co-expressing wild-type p53 at 0.125 to 0.25 uM assessed as decrease in cell viability in combination of 1 to 5 uM nutlin-3 after 72 hrs by WST-1 assay; format: functional, cell-based; conditions: dose 0.125-0.25 µM
# In short: (§2)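 WST-1 viability of OCI-AML3 combinations. 20,000 cells per well treated with 0.25 µmol/L JQ1 plus the partner compound (Nutlin-3 0–2 µmol/L or 1–5 µmol/L; TSA 20 nmol/L; vorinostat 0.625 µmol/L; sodium butyrate 0.5 mmol/L; daunorubicin 0–50 nmol/L), applied together for 72 h. Read at 450 nm and expressed as % of untreated. Three experiments run in triplicate.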
# OCI-AML-3 [4] = assay: Antiproliferative activity against human OCI-AML-3 cells harbouring DNMT3A-R882C and NPM1c mutants co-expressing wild-type p53 at 0.25 uM assessed as decrease in cell viability in combination of 20 nM trichostatin A after 72 hrs by WST-1 assay; format: functional, cell-based; in short: as §2
# OCI-AML-3 [5] = assay: Induction of apoptosis in human OCI-AML-3 cells harbouring DNMT3A-R882C and NPM1c mutants co-expressing wild-type p53 at 0.25 uM assessed as activation of caspase 8 measured after 24 hrs by Caspase-Glo 8 assay; format: functional, cell-based
# In short: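 Caspase-Glo 8 luminescence assay. OCI-AML3 cells plated at 20,000 per well and treated with 0.25 µmol/L JQ1 for 24 h. BI-2536 at 1 µmol/L used as positive control.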
# K562 [6] = assay: Induction of apoptosis in human K562 cells at 0.25 uM assessed as activation of caspase 3/7 measured after 24 hrs by Caspase-Glo 3/7 assay; format: functional, cell-based
# In short: (§3)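 Caspase-Glo 3/7 luminescence assay. OCI-AML3, Raji or K562 cells plated at 20,000 per well and treated with 0.25 µmol/L JQ1, with or without 20 nmol/L TSA. Luminescence read at 2, 4 or 24 h.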
# Raji [7] = assay: Induction of apoptosis in human Raji cells at 0.25 uM assessed as activation of caspase 3/7 measured after 24 hrs by Caspase-Glo 3/7 assay; format: functional, cell-based; in short: as §3
# OCI-AML-3 [8] = assay: Induction of apoptosis in human OCI-AML-3 cells harbouring DNMT3A-R882C and NPM1c mutants co-expressing wild-type p53 at 0.25 uM assessed as activation of caspase 3/7 measured at 4 hrs by Caspase-Glo 3/7 assay; format: functional, cell-based; in short: as §3
# OCI-AML-3 [9] = assay: Induction of apoptosis in human OCI-AML-3 cells harbouring DNMT3A-R882C and NPM1c mutants co-expressing wild-type p53 at 0.25 uM assessed as activation of caspase 3/7 measured at 2 hrs by Caspase-Glo 3/7 assay; format: functional, cell-based; in short: as §3
# OCI-AML-3 [10] = assay: Induction of apoptosis in human OCI-AML-3 cells harbouring DNMT3A-R882C and NPM1c mutants co-expressing wild-type p53 at 0.25 uM assessed as activation of caspase 3/7 measured in combination of 20 nM trichostatin A after 24 hrs by Caspase-Glo 3/7 assay; format: functional, cell-based; in short: as §3
# OCI-AML-3 [11] = assay: Induction of apoptosis in human OCI-AML-3 cells harbouring DNMT3A-R882C and NPM1c mutants co-expressing wild-type p53 at 0.25 uM assessed as activation of caspase 3/7 measured after 24 hrs by Caspase-Glo 3/7 assay; format: functional, cell-based; in short: as §3
# OCI-AML-3 [12] = assay: Induction of DNA damage in human OCI-AML-3 cells harbouring DNMT3A-R882C and NPM1c mutants co-expressing wild-type p53 at 0.25 uM assessed as induction of gammaH2AX incubated for 24 hrs in combination with 1 uM NU7026 by immunolabeling method; format: functional, cell-based; in short: as §1
# OCI-AML-3 [13] = assay: Induction of DNA damage in human OCI-AML-3 cells harbouring DNMT3A-R882C and NPM1c mutants co-expressing wild-type p53 at 0.25 uM assessed as induction of gammaH2AX incubated for 24 hrs in combination with […] by immunolabeling method; format: functional, cell-based; in short: as §1
# OCI-AML-3 [14] = assay: Induction of DNA damage in human OCI-AML-3 cells harbouring DNMT3A-R882C and NPM1c mutants co-expressing wild-type p53 at 0.25 uM assessed as increase in PCNA labelling for 48 hrs by DAPI staining method; format: functional, cell-based
# OCI-AML-3 [15] = assay: Induction of DNA damage in human OCI-AML-3 cells harbouring DNMT3A-R882C and NPM1c mutants co-expressing wild-type p53 at 0.25 uM assessed as increase in pyknotic nuclei incubated for 48 hrs by DAPI staining method; format: functional
# In short: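 OCI-AML3 cells treated with 0.25 µmol/L JQ1 for 48 h, cytospun and fixed. DAPI-stained nuclei examined by fluorescence microscopy and the percentage of pyknotic nuclei scored.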
# OCI-AML-3 [16] = assay: Induction of DNA damage in human OCI-AML-3 cells harbouring DNMT3A-R882C and NPM1c mutants co-expressing wild-type p53 at 0.25 uM assessed as increase in 53BP1 foci incubated for 24 hrs by immunolabeling method; format: functional, cell-based; in short: as §1
# OCI-AML-3 [17] = assay: Induction of DNA damage in human OCI-AML-3 cells harbouring DNMT3A-R882C and NPM1c mutants co-expressing wild-type p53 at 0.25 uM assessed as increase in pan-nuclear gammaH2AX foci incubated for 24 hrs by immunolabeling method; format: functional, cell-based; in short: as §1
# OCI-AML-3 [18] = assay: Induction of apoptosis in human OCI-AML-3 cells harbouring DNMT3A-R882C and NPM1c mutants co-expressing wild-type p53 at 0.25 uM measured after 24 hrs by Annexin V/PI staining based flow cytometry method; format: functional, cell-based
# In short: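 OCI-AML3 cells treated for 24 h with 0.25 µmol/L JQ1, Nutlin-3 or both. Stained with annexin V and propidium iodide and analyzed by flow cytometry. Quadrant analysis of apoptotic populations.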
# OCI-AML-3 [19] = assay: Antiproliferative activity against human OCI-AML-3 cells harbouring DNMT3A-R882C and NPM1c mutants co-expressing wild-type p53 at 0.25 uM assessed as cell death after 96 hrs by trypan blue assay; format: functional, cell-based
# In short: (§4)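 OCI-AML3 growth curves. 80,000 cells per well in medium with or without 0.25 µmol/L JQ1. Viable cells counted by trypan blue exclusion every 24 h up to 96 h.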
# OCI-AML-3 [20] = assay: Antiproliferative activity against human OCI-AML-3 cells harbouring DNMT3A-R882C and NPM1c mutants co-expressing wild-type p53 at 0.25 uM assessed as decrease in cell viability after 96 hrs by trypan blue assay; format: functional, cell-based; in short: as §4
# Raji [21] = assay: Antiproliferative activity against human Raji cells assessed as decrease in cell viability after 96 hrs by WST-1 assay; format: functional, cell-based
# In short: (§5)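 WST-1 viability assay. 2 × 10^4 cells per well with compound, incubated for the indicated times, read at 450 nm 2–4 h after WST-1 addition. Viability is given as % of untreated cells by optical density. Compounds are dissolved in DMSO and diluted in PBS.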
# K562 [22] = assay: Antiproliferative activity against human K562 cells assessed as decrease in cell viability after 96 hrs by WST-1 assay; format: functional, cell-based; in short: as §5
# OCI-AML-3 [23] = assay: Antiproliferative activity against human OCI-AML-3 cells harbouring DNMT3A-R882C and NPM1c mutants co-expressing wild-type p53 assessed as decrease in cell viability after 96 hrs by WST-1 assay; format: functional, cell-based; in short: as §5
# OCI-AML-3 [24] = assay: Antiproliferative activity against human OCI-AML-3 cells harbouring DNMT3A-R882C and NPM1c mutants co-expressing wild-type p53 at 1 uM assessed as decrease in cell viability after 96 hrs by WST-1 assay; format: functional, cell-based; in short: as §5
# OCI-AML-3 [25] = assay: Antiproliferative activity against human OCI-AML-3 cells harbouring DNMT3A-R882C and NPM1c mutants co-expressing wild-type p53 at 0.25 uM assessed as decrease in cell viability in combination of 0.625 uM vorinostat after 72 hrs by WST-1 assay; format: functional, cell-based; in short: as §2
# OCI-AML-3 [26] = assay: Antiproliferative activity against human OCI-AML-3 cells harbouring DNMT3A-R882C and NPM1c mutants co-expressing wild-type p53 at 0.25 uM assessed as decrease in cell viability in combination of 0.5 mM sodium butyrate after 72 hrs by WST-1 assay; format: functional, cell-based; in short: as §2
# OCI-AML-3 [27] = assay: Antiproliferative activity against human OCI-AML-3 cells harbouring DNMT3A-R882C and NPM1c mutants co-expressing wild-type p53 at 0.25 uM assessed as decrease in cell viability in combination of 5 to 50 nM daunorubicin after 72 hrs by WST-1 assay; format: functional, cell-based; in short: as §2
# OCI-AML-3 [28] = assay: Antiproliferative activity against human OCI-AML-3 cells harbouring DNMT3A-R882C and NPM1c mutants co-expressing wild-type p53 at 1 to 5 uM assessed as decrease in cell viability after 72 hrs by WST-1 assay; format: functional, cell-based; conditions: dose 1-5 µM
# In short: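 OCI-AML3 cells (DNMT3A-R882, NPM1c, p53 wild-type) in RPMI 1640 with 10% FCS, L-glutamine, penicillin and streptomycin. Cells plated at 2 × 10^4 per well and exposed for 72 h; DMSO stocks diluted in PBS. WST-1 added and absorbance read at 450 nm 2–4 h later. Viability taken relative to untreated cells (100%). Three experiments in triplicate, mean ± SEM.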
compound,measurement,setting,value
CC[C@@H]1C(=O)N(C)c2cnc(Nc3ccc(C(=O)NC4CCN(C)CC4)cc3OC)nc2N1C1CCCC1,Activity,OCI-AML-3 [1],Active
C[C@@H]1CN(CC(=O)Nc2ccc3c(c2)Cc2cccc(-c4cc(=O)cc(N5CCOCC5)o4)c2S3)C[C@H](C)O1.Cc1sc2c(c1C)C(c1ccc(Cl)cc1)=N[C@@H](CC(=O)OC(C)(C)C)c1nnc(C)n1-2,Activity,OCI-AML-3 [2],inactive
COc1ccc(C2=NC(c3ccc(Cl)cc3)C(c3ccc(Cl)cc3)N2C(=O)N2CCNC(=O)C2)c(OC(C)C)c1.Cc1sc2c(c1C)C(c1ccc(Cl)cc1)=N[C@@H](CC(=O)OC(C)(C)C)c1nnc(C)n1-2 (stereo unspecified),Activity,OCI-AML-3 [3],Active
Cc1sc2c(c1C)C(c1ccc(Cl)cc1)=N[C@@H](CC(=O)OC(C)(C)C)c1nnc(C)n1-2,Activity,OCI-AML-3 [4],Active
same,Activity,OCI-AML-3 [5],inactive
same,Activity,K562 [6],inactive
same,Activity,Raji [7],Active
same,Activity,OCI-AML-3 [8],inactive
same,Activity,OCI-AML-3 [9],inactive
same,Activity,OCI-AML-3 [10],Active
same,Activity,OCI-AML-3 [11],Active
same,Activity,OCI-AML-3 [12],inactive
same,Activity,OCI-AML-3 [13],inactive
same,Activity,OCI-AML-3 [14],Active
same,Activity,OCI-AML-3 [15],3.2%
same,Activity,OCI-AML-3 [16],Active
same,Activity,OCI-AML-3 [17],inactive
same,Activity,OCI-AML-3 [18],Active
same,Activity,OCI-AML-3 [19],Active
same,Activity,OCI-AML-3 [20],Active
same,IC50,Raji [21],~1 µM
same,IC50,"K562 [22]; K562, 96 h",> 2 µM
same,IC50,"OCI-AML-3 [23]; OCI-AML-3, 96 h",~0.5 µM
same,Activity,OCI-AML-3 [24],Active
same,Activity,OCI-AML-3 [25],Active
same,Activity,OCI-AML-3 [26],Active
same,Activity,OCI-AML-3 [27],Active
Cc1sc2c(c1C)C(c1ccc(Cl)cc1)=N[C@H](CC(=O)OC(C)(C)C)c1nnc(C)n1-2,Activity,Raji [21],inactive
same,Activity,K562 [22],inactive
same,Activity,OCI-AML-3 [23]; dose 1.0 µM,inactive
COc1ccc(C2=NC(c3ccc(Cl)cc3)C(c3ccc(Cl)cc3)N2C(=O)N2CCNC(=O)C2)c(OC(C)C)c1 (stereo unspecified),Activity,OCI-AML-3 [28],inactive
